Measurements taken from ChEMBL document CHEMBL1255501, “Heteroresistance of Cryptococcus gattii to fluconazole” (2010).
Calls of active or inactive are those of the source. The calls are words filed in the database; no cut-off is given here.

Tests used:
[1] = test system: Cryptococcus gattii species complex; assay: Antimicrobial activity against Cryptococcus gattii serotype B isolate RAM-005 assessed as concentration required for heteroresistance; assay type: functional, Cryptococcus bacillisporus
[2] = test system: Cryptococcus gattii species complex; assay: Antimicrobial activity against Cryptococcus gattii serotype B isolate NIH367 assessed as heteroresistant isolates at 2 ug/ml; assay type: functional, Cryptococcus bacillisporus
In short: (§1)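 Population analysis: cells suspended in sterile saline at 1 × 10³ to 4 × 10³ CFU/ml and plated on plain YPD agar or YPD agar with various fluconazole concentrations. Plates incubated at 30°C for 72 h. The resistant subpopulation at each concentration is recorded as a percentage of the population.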

[3] = test system: Cryptococcus gattii species complex; assay: Antimicrobial activity against Cryptococcus gattii serotype C isolate NIH18 assessed as heteroresistant isolates at 4 ug/ml; assay type: functional, Cryptococcus bacillisporus
In short: (§2)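 Population analysis: saline cell suspensions (1 × 103 to 4 × 10^3 CFU/ml) plated on plain YPD agar or YPD agar with various fluconazole concentrations; growth recorded after 72 h at 30°C; percentage of resistant subpopulation at each drug level calculated relative to drug-free plate growth.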

[4] = test system: Cryptococcus gattii species complex; assay: Antimicrobial activity against Cryptococcus gattii serotype B isolate B5763 assessed as heteroresistant isolates at 8 ug/ml; assay type: functional, Cryptococcus bacillisporus; in short: as §1
[5] = test system: Cryptococcus gattii species complex; assay: Antimicrobial activity against Cryptococcus gattii serotype B isolate RAM002 assessed as heteroresistant isolates at 4 ug/ml; assay type: functional, Cryptococcus bacillisporus; in short: as §2
[6] = test system: Cryptococcus gattii species complex; assay: Antimicrobial activity against Cryptococcus gattii serotype B isolate NIH200 assessed as concentration required for heteroresistance; assay type: functional, Cryptococcus bacillisporus
In short: (§3)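 Fluconazole spot test: 10-fold serial dilutions of each single-colony-purified strain spotted on YPD agar alone and YPD agar with fluconazole at 4 to 128 μg/ml. The level of heteroresistance to fluconazole (LHF) is the lowest drug concentration at which minor resistant subpopulations emerge within the spot.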

[7] = test system: Cryptococcus gattii species complex; assay: Antimicrobial activity against Cryptococcus gattii serotype B isolate B3939 assessed as heteroresistant isolates at 4 ug/ml; assay type: functional, Cryptococcus bacillisporus; in short: as §1
[8] = test system: Cryptococcus gattii species complex; assay: Antimicrobial activity against Cryptococcus gattii serotype C isolate H0058-1-78 assessed as heteroresistant isolates at 32 ug/ml; assay type: functional, Cryptococcus bacillisporus; in short: as §2
[9] = test system: Cryptococcus gattii species complex; assay: Antimicrobial activity against Cryptococcus gattii serotype C isolate H0058-1-78 assessed as concentration required for heteroresistance; assay type: functional, Cryptococcus bacillisporus
[10] = test system: Cryptococcus gattii species complex; assay: Antimicrobial activity against Cryptococcus gattii serotype B isolate RB-9 assessed as concentration required for heteroresistance; assay type: functional, Cryptococcus bacillisporus
[11] = test system: Cryptococcus gattii species complex; assay: Antimicrobial activity against fluconazole-resistant Cryptococcus gattii serotype B isolate RB14 at 256 ug/ml; assay type: functional, organism-based; settings: Cryptococcus bacillisporus
[12] = test system: Cryptococcus gattii species complex; assay: Antimicrobial activity against Cryptococcus gattii serotype C isolate NIH18 assessed as heteroresistant isolates at 32 ug/ml; assay type: functional, Cryptococcus bacillisporus, serotype B isolate  NIH18; in short: as §2
[13] = test system: Cryptococcus gattii species complex; assay: Antimicrobial activity against Cryptococcus gattii serotype B isolate B5788 assessed as concentration required for heteroresistance; assay type: functional, Cryptococcus bacillisporus; in short: as §3
[14] = test system: Cryptococcus gattii species complex; assay: Antimicrobial activity against Cryptococcus gattii serotype B isolate RB-11 assessed as concentration required for heteroresistance; assay type: functional, Cryptococcus bacillisporus
[15] = test system: Cryptococcus bacillisporus; assay: Antimicrobial activity against Cryptococcus gattii serotype C isolate NIH191 assessed as concentration required for heteroresistance; assay type: functional
[16] = test system: Cryptococcus bacillisporus; assay: Antimicrobial activity against Cryptococcus gattii serotype C isolate NIH191 assessed as heteroresistant isolates at 2 ug/ml; assay type: functional; in short: as §2
[17] = test system: Cryptococcus gattii species complex; assay: Antimicrobial activity against Cryptococcus gattii serotype B isolate RB-1 assessed as concentration required for heteroresistance; assay type: functional, Cryptococcus bacillisporus
[18] = test system: Cryptococcus gattii species complex; assay: Antimicrobial activity against Cryptococcus gattii serotype C isolate NIH298 assessed as concentration required for heteroresistance; assay type: functional, Cryptococcus bacillisporus
In short: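 […] on YPD agar at 4 to 128 μg/ml. The lowest drug concentration at which minor resistant subpopulations emerged within the patch was scored as the strain's level of heteroresistance.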

[19] = test system: Cryptococcus gattii species complex; assay: Antimicrobial activity against Cryptococcus gattii serotype B isolate RAM15 assessed as heteroresistant isolates at 32 ug/ml; assay type: functional, Cryptococcus bacillisporus; in short: as §2
[20] = test system: Cryptococcus gattii species complex; assay: Antimicrobial activity against Cryptococcus gattii serotype B isolate NIH286 assessed as heteroresistant isolates at 32 ug/ml; assay type: functional, Cryptococcus bacillisporus; in short: as §1
[21] = test system: Cryptococcus gattii species complex; assay: Antimicrobial activity against Cryptococcus gattii serotype B isolate RB-33 assessed as concentration required for heteroresistance; assay type: functional, Cryptococcus bacillisporus
[22] = test system: Cryptococcus gattii species complex; assay: Antimicrobial activity against Cryptococcus gattii serotype C isolate H0058-1-818 assessed as concentration required for heteroresistance; assay type: functional, Cryptococcus bacillisporus
[23] = test system: Cryptococcus gattii species complex; assay: Antimicrobial activity against Cryptococcus gattii serotype B isolate NIH189 assessed as heteroresistant isolates at 16 ug/ml; assay type: functional, Cryptococcus bacillisporus; in short: as §1
[24] = test system: Cryptococcus gattii species complex; assay: Antimicrobial activity against Cryptococcus gattii serotype C isolate H0058-1-1875 assessed as concentration required for heteroresistance; assay type: functional, Cryptococcus bacillisporus
[25] = test system: Cryptococcus gattii species complex; assay: Antimicrobial activity against Cryptococcus gattii serotype B isolate NIH771 assessed as concentration required for heteroresistance; assay type: functional, Cryptococcus bacillisporus; in short: as §3
[26] = test system: Cryptococcus gattii species complex; assay: Antimicrobial activity against Cryptococcus gattii serotype C isolate NIH187 assessed as concentration required for heteroresistance; assay type: functional, Cryptococcus bacillisporus
[27] = test system: Cryptococcus deuterogattii; assay: Antimicrobial activity against Cryptococcus gattii serotype B isolate NIH444 assessed as heteroresistant isolates at 4 ug/ml; assay type: functional, Cryptococcus bacillisporus; in short: as §1

With `OC(Cn1cncn1)(Cn1cncn1)c1ccc(F)cc1F` [FLUCONAZOLE] the Activity [1] was 32 µg/mL, the Activity [2] was 100% and the Activity [3] was 100%. The Activity [4] was 0.03%, the Activity [5] was 100% and the Activity [6] was 4 µg/mL. For the same compound, the Activity [7] was 100%, the Activity [8] was 2.3% and the Activity [9] was 32 µg/mL. For the same compound, the Activity [10] was 32 µg/mL, the Activity [11] was “inactive” and the Activity [12] was 0.44%. It also gave an Activity [13] of 8 µg/mL, an Activity [14] of 32 µg/mL and an Activity [15] of 32 µg/mL. For the same compound, the Activity [16] was 100%, the Activity [17] was 32 µg/mL and the Activity [18] was 32 µg/mL. The Activity [19] was 10%, the Activity [20] was 0.06% and the Activity [21] was 32 µg/mL. For the same compound, the Activity [22] was 32 µg/mL, the Activity [23] was 0.7% and the Activity [24] was 32 µg/mL. The Activity [25] was 32 µg/mL, the Activity [26] was 32 µg/mL and the Activity [27] was 100%.
